Measurements: ChEMBL document CHEMBL5625195, “Identification of novel tetrahydroquinoxaline derived phenyl ureas as modulators of the hepatitis B virus nucleocapsid assembly” (Eur J Med Chem, 2023)
Active and inactive are the calls of the source. No cut-off for these calls is given here.

Key:
AML12 = test: Cytotoxicity against mouse AML12 cells assessed as reduction in cell viability incubated for 48 hrs by MTT assay; type: toxicity, cell-based; settings: aml12, 48 h
Procedure, shortened: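 Stable AML12HBV10 hepatocytes (AML12-derived), cultured without tetracycline, were exposed to 2-fold serial dilutions (50 μM to 1.56 μM) for 48 h. Viability was inspected microscopically and quantified by MTT. CC50 was the concentration lowering viability by 50%.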

Hepatitis B virus [1] = test: Antiviral activity against HBV infected in AML12HBV10 cells assessed as decrease in encapsidated pgRNA at 1 to 5 uM after 2 days by Northern blot hybridization; type: functional, organism-based; settings: dose 1-5 µM, time 2.0 day
Procedure, shortened: (§1)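 AML12HBV10 cells were induced by tetracycline withdrawal for 24 h, then mock (DMSO) or compound treated for 48 h, with tetracycline-maintained cells as negative control. Encapsidated pgRNA was detected by Northern blot hybridization, using ribosomal RNA as loading control.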

Hepatitis B virus [2] = test: Antiviral activity against HBV infected in AML12HBV10 cells assessed as decrease in viral DNA replication at 1 to 5 uM after 2 days by Northern blot hybridization; type: functional, organism-based; settings: dose 1-5 µM, time 2.0 day
Procedure, shortened: (§2)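 AML12HBV10 cells in 24-well plates were kept with or without tetracycline for 24 h. Tet-maintained cells served as the no-pgRNA negative control. Cells were then mock (DMSO) or compound treated for 48 h. Total viral RNA and encapsidated pgRNA were read by Northern blot with rRNA as loading control. Core protein was read by Western blot (C-terminal 14-residue antibody, β-actin control), capsids by native particle gel assay, and replication intermediates by Southern blot.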

Hepatitis B virus [3] = test: Antiviral activity against HBV infected in AML12HBV10 cells assessed as change in total viral RNA at 1 to 5 uM after 2 days by Northern blot hybridization; type: functional, organism-based; settings: dose 1-5 µM, time 2.0 day; procedure, shortened: as §2
Hepatitis B virus [4] = test: Antiviral activity against HBV infected in AML12HBV10 cells assessed as decrease in capsid assembly at 1 to 5 uM after 2 days by Northern blot hybridization; type: functional, organism-based; settings: dose 1-5 µM, time 2.0 day
Procedure, shortened: (§3)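 AML12HBV10 cells (mouse hepatocyte line carrying tetracycline-inducible, envelope-deficient HBV genome) in 24-well plates. Tetracycline was removed for 24 h before treatment; tetracycline-maintained cells served as negative control. Cells were mock (DMSO) or compound treated for a further 48 h. Intracellular capsids and core-associated DNA were resolved by native agarose gel particle assay.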

Hepatitis B virus [5] = test: Antiviral activity against HBV infected in AML12HBV10 cells assessed as change in core protein at 1 to 5 uM after 2 days by Northern blot hybridization; type: functional, organism-based; settings: dose 1-5 µM, time 2.0 day; procedure, shortened: as §2
Hepatitis B virus [6] = test: Antiviral activity against HBV infected in AML12HBV10 cells assessed as reduction viral replication incubated for 48 hrs; type: functional, organism-based; settings: AML12HBV10, 48 h
Procedure, shortened: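 AML12HBV10 cells were seeded at 2 x 10^4 per well without tetracycline. After one day, 2-fold serial dilutions (10 μM to 0.08 μM) were applied for 48 h. Lysates were denatured, neutralized and dot-blotted, then hybridized with a 32P-labelled riboprobe specific for HBV minus-strand DNA and read by phosphorimager. EC50 was the concentration reducing HBV DNA by 50%.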

Hepatitis B virus [7] = test: Antiviral activity against HBV infected in AML12HBV10 cells assessed as change in capsid associated viral DNA at 1 uM after 2 days by Northern blot hybridization; type: functional, organism-based; settings: time 2.0 day; procedure, shortened: as §3
Hepatitis B virus [8] = test: Antiviral activity against HBV infected in AML12HBV10 cells assessed as change in capsids at 1 uM after 2 days by Northern blot hybridization; type: functional, organism-based; settings: time 2.0 day; procedure, shortened: as §3
Hepatitis B virus [9] = test: Antiviral activity against HBV infected in AML12HBV10 cells assessed as change in core protein at 1 uM after 2 days by Northern blot hybridization; type: functional, organism-based; settings: time 2.0 day; procedure, shortened: as §2
Hepatitis B virus [10] = test: Antiviral activity against HBV infected in AML12HBV10 cells assessed as change in DNA replication intermediates at 1 uM after 2 days by Northern blot hybridization; type: functional, organism-based; settings: time 2.0 day; procedure, shortened: as §2
Hepatitis B virus [11] = test: Antiviral activity against HBV infected in AML12HBV10 cells assessed as change in total viral RNA at 1 uM after 2 days by Northern blot hybridization; type: functional, organism-based; settings: time 2.0 day; procedure, shortened: as §2
Hepatitis B virus [12] = test: Antiviral activity against HBV infected in AML12HBV10 cells assessed as change in encapsidated pgRNA at 1 uM after 2 days by Northern blot hybridization; type: functional, organism-based; settings: time 2.0 day; procedure, shortened: as §1
Hepatitis B virus [13] = test: Antiviral activity against HBV infected in AML12HBV10 cells assessed as reduction in viral DNA replication at 2 uM after 2 days by Northern blot hybridization; type: functional, organism-based; settings: time 2.0 day; procedure, shortened: as §2
Hepatitis B virus [14] = test: Antiviral activity against HBV infected in AML12HBV10 cells assessed as reduction in encapsidated pgRNA at 2 uM after 2 days by Northern blot hybridization; type: functional, organism-based; settings: time 2.0 day; procedure, shortened: as §1
Hepatitis B virus [15] = test: Antiviral activity against HBV infected in AML12HBV10 cells assessed as decrease in capsid assembly at 2 uM after 2 days by Northern blot hybridization; type: functional, organism-based; settings: time 2.0 day; procedure, shortened: as §3
Hepatitis B virus [16] = test: Antiviral activity against HBV infected in AML12HBV10 cells assessed as accumulation of capsid at 5 uM after 2 days by Northern blot hybridization; type: functional, organism-based; settings: time 2.0 day; procedure, shortened: as §3
Hepatitis B virus [17] = test: Antiviral activity against HBV infected in AML12HBV10 cells assessed as reduction in viral DNA replication at 5 uM after 2 days by Northern blot hybridization; type: functional, organism-based; settings: time 2.0 day; procedure, shortened: as §2
Hepatitis B virus [18] = test: Antiviral activity against HBV infected in AML12HBV10 cells assessed as reduction in encapsidated pgRNA at 5 uM after 2 days by Northern blot hybridization; type: functional, organism-based; settings: time 2.0 day; procedure, shortened: as §1

In the case of `O=C(Nc1ccc(F)c(Cl)c1)N1CCNc2ccccc21`, the CC50 (AML12) is reported as greater than 100000 nM, the Activity (Hepatitis B virus [1]) is reported as “Active” and the Activity (Hepatitis B virus [2]) is reported as “Active”. The Activity (Hepatitis B virus [3]) was “inactive”, the Activity (Hepatitis B virus [4]) was “Active” and the Activity (Hepatitis B virus [5]) was “inactive”. The EC50 (Hepatitis B virus [6]) was 510 nM.

With `C=C1[C@H](CO)[C@@H](O)C[C@@H]1n1cnc2c(=O)[nH]c(N)nc21` the Activity (Hepatitis B virus [7]) was “Active”, the Activity (Hepatitis B virus [8]) was “inactive” and the Activity (Hepatitis B virus [9]) was “inactive”. The Activity (Hepatitis B virus [10]) was “Active”, the Activity (Hepatitis B virus [11]) was “inactive” and the Activity (Hepatitis B virus [12]) was “inactive”.

In the case of `COC(=O)C1=C(C)NC(c2ncc(F)cc2F)=N[C@H]1c1ccc(F)cc1Cl`, the Activity (Hepatitis B virus [13]) is reported as “Active”, the Activity (Hepatitis B virus [14]) is reported as “Active” and the Activity (Hepatitis B virus [15]) is reported as “Active”. The Activity (Hepatitis B virus [16]) was “Active”.

`CCC(C)NS(=O)(=O)c1ccc(F)c(C(=O)Nc2ccc(F)c(F)c2)c1` (centres undefined) was tested, and the Activity (Hepatitis B virus [17]) was “Active” and the Activity (Hepatitis B virus [18]) was “Active”.
